For eight compounds, Activity results are on record in ChEMBL document CHEMBL1143284, “Synthesis of riccardin C and its seven analogues. Part 1: The role of their phenolic hydroxy groups as LXRalpha agonists” (Bioorg Med Chem Lett, 2009).

In test [1] the target is T1, Oxysterols receptor LXR-beta (Homo sapiens) (UniProt P55055).
T1 sequence (whole entry): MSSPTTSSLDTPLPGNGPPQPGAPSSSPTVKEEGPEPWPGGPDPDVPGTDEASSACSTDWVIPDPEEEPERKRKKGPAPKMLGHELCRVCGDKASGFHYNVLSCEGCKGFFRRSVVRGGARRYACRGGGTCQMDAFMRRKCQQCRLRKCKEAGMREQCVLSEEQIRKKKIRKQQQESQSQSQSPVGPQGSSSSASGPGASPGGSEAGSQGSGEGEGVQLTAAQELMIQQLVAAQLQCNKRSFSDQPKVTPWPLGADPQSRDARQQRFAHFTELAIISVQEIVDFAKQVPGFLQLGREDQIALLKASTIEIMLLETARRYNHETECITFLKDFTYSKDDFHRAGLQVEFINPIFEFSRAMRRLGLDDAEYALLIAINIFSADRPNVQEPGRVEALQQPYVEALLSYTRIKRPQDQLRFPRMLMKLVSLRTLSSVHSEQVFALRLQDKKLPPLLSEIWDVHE
Description: Agonist activity at full length LXRbeta expressed in african green monkey COS1 cells co-transfected with RXRalpha assessed as increase in LXR-response element driven luciferase reporter gene transactivation at 10 to 30 uM after 24 hrs. Particulars: COS-1. A general note: Reporter assays use an easily measured gene product as a stand-in for the process of interest.

The target of test [2] is T2, Oxysterols receptor LXR-alpha (Homo sapiens) (UniProt Q13133).
T2 sequence (whole entry): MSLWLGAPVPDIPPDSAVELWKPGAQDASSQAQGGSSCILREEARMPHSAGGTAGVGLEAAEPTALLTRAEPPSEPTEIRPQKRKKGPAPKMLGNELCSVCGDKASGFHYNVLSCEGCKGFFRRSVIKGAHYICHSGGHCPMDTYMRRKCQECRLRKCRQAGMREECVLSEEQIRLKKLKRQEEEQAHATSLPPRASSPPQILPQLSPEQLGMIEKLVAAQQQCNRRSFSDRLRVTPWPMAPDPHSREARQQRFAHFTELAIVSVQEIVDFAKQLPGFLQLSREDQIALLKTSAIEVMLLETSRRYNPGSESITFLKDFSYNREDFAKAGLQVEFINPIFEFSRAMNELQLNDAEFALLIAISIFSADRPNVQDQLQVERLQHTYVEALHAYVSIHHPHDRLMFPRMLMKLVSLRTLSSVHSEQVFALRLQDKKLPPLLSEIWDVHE
Put plainly: Agonist activity at full length LXRalpha expressed in african green monkey COS1 cells co-transfected with RXRalpha assessed as increase in LXR-response element driven luciferase reporter gene transactivation at 10 to 30 uM after 24 hrs. Particulars: COS-1.

Test [3] addresses T1, Oxysterols receptor LXR-beta (Homo sapiens). Description: Activation of full length LXRbeta expressed in african green monkey COS7 cells co-transfected with RXRalpha assessed as increase in LXR-response element driven luciferase reporter gene transactivation after 24 hrs. The class given is cell-based. Particulars: COS-7. In short, it runs like this:
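Transient LXR/RXRα luciferase reporter assay in COS cells with β-galactosidase as internal control. Cells treated 24 h with test compounds at 10 or 30 μM, or TO901317 at 100 nM, in the presence of compactin to deplete endogenous LXR ligands. Luciferase activity in cell extracts normalized to β-galactosidase and expressed as fold induction over vehicle-treated cells.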

Structures are written as SMILES. Activity calls are given as the source filed them. The calls are words filed in the database; no cut-off is given here.

In the case of `COc1ccc2c(c1)CCc1ccc(cc1)Oc1cc(ccc1OC)CCc1ccc-2c(OC)c1`, the result in test [1] and in test [2] was inactive. In the case of `COc1cc2ccc1-c1ccc(O)cc1CCc1ccc(cc1)Oc1cc(ccc1O)CC2`, the result in test [1] and in test [2] was inactive. In the case of `COc1ccc2cc1Oc1ccc(cc1)CCc1cc(O)ccc1-c1ccc(cc1O)CC2`, the result in test [1] and in test [2] was inactive. For the compound `COc1ccc2c(c1)CCc1ccc(cc1)Oc1cc(ccc1OC)CCc1ccc-2c(O)c1`, the result in test [1] and in test [2] was inactive. For the compound `COc1ccc2c(c1)CCc1ccc(cc1)Oc1cc(ccc1O)CCc1ccc-2c(O)c1`, the result in test [1] and in test [2] was inactive. On to `COc1ccc2c(c1)CCc1ccc(cc1)Oc1cc(ccc1O)CCc1ccc-2c(OC)c1`, for which the outcome in test [1] and in test [2] was inactive. Regarding `COc1ccc2cc1Oc1ccc(cc1)CCc1cc(O)ccc1-c1ccc(cc1OC)CC2`, the outcome in test [1] and in test [2] was inactive. Take `Oc1ccc2c(c1)CCc1ccc(cc1)Oc1cc(ccc1O)CCc1ccc-2c(O)c1`: the outcome in test [3] was inactive.
